According to ChEMBL document CHEMBL1938250, “The discovery of non-benzimidazole and brain-penetrant prolylcarboxypeptidase inhibitors” (Bioorg Med Chem Lett, 2012):
Calls of active or inactive are those of the source. The calls are words filed in the database; no cut-off is given here.

Legend:
[1] = target: T1, Lysosomal Pro-X carboxypeptidase (Mus musculus, UniProt Q7TMR0); test: Inhibition of recombinant mouse PrCP using Mca-Ala-Pro-Lys(Dnp)-OH as substrate measured for 30 mins by continuous fluorometric assay
T1 sequence (Q7TMR0 whole entry): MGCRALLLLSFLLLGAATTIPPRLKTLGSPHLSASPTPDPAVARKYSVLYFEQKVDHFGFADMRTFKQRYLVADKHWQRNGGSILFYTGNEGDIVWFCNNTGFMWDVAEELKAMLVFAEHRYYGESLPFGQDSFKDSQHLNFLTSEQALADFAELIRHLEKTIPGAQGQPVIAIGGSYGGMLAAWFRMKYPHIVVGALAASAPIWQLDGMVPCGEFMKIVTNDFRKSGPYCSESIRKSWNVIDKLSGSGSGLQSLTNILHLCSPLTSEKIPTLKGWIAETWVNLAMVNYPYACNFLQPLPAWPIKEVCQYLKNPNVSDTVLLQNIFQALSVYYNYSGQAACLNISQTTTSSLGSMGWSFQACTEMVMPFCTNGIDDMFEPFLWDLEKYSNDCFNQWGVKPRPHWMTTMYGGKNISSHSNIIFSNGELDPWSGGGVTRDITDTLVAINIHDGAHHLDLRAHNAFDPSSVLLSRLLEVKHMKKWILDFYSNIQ

[2] = target: T1, Lysosomal Pro-X carboxypeptidase; test: Inhibition of PrCP-mediated conversion of Ang3 to Ang(2-7) in mouse plasma
How it was run: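 Whole mouse plasma was pretreated with protease inhibitors to block non-PrCP conversion of angiotensin III. Inhibitor was then added, and the rate of conversion of AngIII to Ang(2–7) was compared with a vehicle-treated control.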

[3] = Half life in mouse at 1 mg/kg, iv and 2 mg/kg, po by LC-MS/MS analysis; assay type: ADME, organism-based; settings: in vivo
How it was run: (§1)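 Mice received 1 mg/kg IV (n = 2) or 2 mg/kg PO (n = 3). The formulation was 1 mg/mL in ethanol–PEG–water (20:40:40). Blood was deproteinized with acetonitrile and drug levels were measured by LC/MS/MS. Outputs were clearance, Vd, half-life, %F and dose-normalized oral AUC.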

[4] = Oral bioavailability in mouse at 2 mg/kg by LC-MS/MS analysis; assay type: ADME, organism-based; settings: in vivo; how it was run: as §1
Mus musculus [5] = test: Normalized AUC in mouse at 2 mg/kg, po by LC-MS/MS analysis; assay type: ADME, organism-based; design: dose 2 mg/kg, route oral; settings: in vivo; how it was run: as §1
[6] = Clearance in mouse at 1 mg/kg, iv and 2 mg/kg, po by LC-MS/MS analysis; assay type: ADME, organism-based; settings: in vivo; how it was run: as §1
[7] = Volume of distribution in mouse at 1 mg/kg, iv and 2 mg/kg, po by LC-MS/MS analysis; assay type: ADME, organism-based; settings: in vivo
How it was run: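 Mouse PK with the compound formulated at 1 mg/mL in ethanol–PEG–water (20:40:40). Given IV at 1 mg/kg (n = 2) and PO at 2 mg/kg (n = 3). Blood concentrations were measured by LC/MS/MS after protein precipitation with acetonitrile. Volume of distribution is reported in L/kg.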

Mus musculus [8] = test: Terminal plasma PrCP inhibition in eDIO mouse model at 10 mg/kg, sc administered for 7 days; assay type: functional; settings: 168 h, route subcutaneous
Mus musculus [9] = test: Induction of weight loss in wild type PrCP expressing mouse at 30 mg/kg, sc administered for 7 days; assay type: functional, organism-based; design: dose 30 mg/kg
How it was run: (§2)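 Wild-type and PrCP knockout mice (n = 8 per group) received continuous subcutaneous infusion by pump for 7 days at 10 or 30 mg/kg. The vehicle was DMSO–1,2-propanediol (1:1 v/v). Body weight and food intake were recorded daily and compared with a vehicle group. Injection-site adverse events were noted, and terminal plasma drug concentration was measured.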

Mus musculus [10] = test: Induction of weight loss in PrCP knock-out mouse at 30 mg/kg, sc administered for 7 days; assay type: functional, organism-based; design: dose 30 mg/kg; how it was run: as §2
Mus musculus [11] = test: Induction of weight loss in wild type PrCP expressing mouse at 10 mg/kg, sc administered for 7 days; assay type: functional, organism-based; design: dose 10 mg/kg; how it was run: as §2
Mus musculus [12] = test: Induction of weight loss in PrCP knock-out mouse at 10 mg/kg, sc administered for 7 days; assay type: functional, organism-based; design: dose 10 mg/kg; how it was run: as §2
Mus musculus [13] = test: Inhibition of wild type PrCP in mouse plasma at 30 mg/kg, sc administered for 7 days by fluorescence analysis; assay type: functional; settings: 168 h, route subcutaneous
Mus musculus [14] = test: Inhibition of wild type PrCP in mouse plasma at 10 mg/kg, sc administered for 7 days by fluorescence analysis; assay type: functional; settings: 168 h, route subcutaneous
Mus musculus [15] = organism: Mus musculus; settings: 10 mg/kg
[16] = Drug uptake in wild type MDR1A expressing CF1 mouse plasma at 30 mg/kg, po after 2 hrs; assay type: ADME, organism-based; design: dose 30 mg/kg, route oral
How it was run: (§3)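 CF1 MDR1A wild-type and MDR1A(-/-) mice (n = 4 each) received a single 30 mg/kg oral dose. Plasma and brain concentrations (nM) were measured at 2 and 6 h post-dose. The brain/plasma ratio was derived for each time point.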

[17] = Drug uptake in wild type MDR1A expressing CF1 mouse plasma at 30 mg/kg, po after 6 hrs; assay type: ADME, organism-based; design: dose 30 mg/kg, route oral; how it was run: as §3
[18] = Drug uptake in wild type MDR1A expressing CF1 mouse brain at 30 mg/kg, po after 2 hrs; assay type: ADME, organism-based; design: dose 30 mg/kg, route oral; settings: read-out: Drug uptake; how it was run: as §3
[19] = Drug uptake in wild type MDR1A expressing CF1 mouse brain at 30 mg/kg, po after 6 hrs; assay type: ADME, organism-based; design: dose 30 mg/kg, route oral; settings: read-out: Drug uptake; how it was run: as §3
[20] = Ratio of drug level in brain to plasma in wild type MDR1A expressing CF1 mouse at 30 mg/kg, po after 2 hrs; assay type: ADME, organism-based; design: dose 30 mg/kg, route oral; settings: read-out: BPR; how it was run: as §3
[21] = Ratio of drug level in brain to plasma in wild type MDR1A expressing CF1 mouse at 30 mg/kg, po after 6 hrs; assay type: ADME, organism-based; design: dose 30 mg/kg, route oral; settings: read-out: BPR; how it was run: as §3
[22] = Drug uptake in MDR1A knock-out CF1 mouse plasma at 30 mg/kg, po after 2 hrs; assay type: ADME, organism-based; design: dose 30 mg/kg, route oral; how it was run: as §3
[23] = Drug uptake in MDR1A knock-out CF1 mouse plasma at 30 mg/kg, po after 6 hrs; assay type: ADME, organism-based; design: dose 30 mg/kg, route oral; how it was run: as §3
[24] = Drug uptake in MDR1A knock-out CF1 mouse brain at 30 mg/kg, po after 2 hrs; assay type: ADME, organism-based; design: dose 30 mg/kg, route oral; settings: read-out: Drug uptake; how it was run: as §3
[25] = Drug uptake in MDR1A knock-out CF1 mouse brain at 30 mg/kg, po after 6 hrs; assay type: ADME, organism-based; design: dose 30 mg/kg, route oral; settings: read-out: Drug uptake; how it was run: as §3
[26] = Ratio of drug level in brain to plasma in MDR1A knock-out CF1 mouse at 30 mg/kg, po after 2 hrs; assay type: ADME, organism-based; design: dose 30 mg/kg, route oral; settings: read-out: BPR; how it was run: as §3
[27] = Ratio of drug level in brain to plasma in MDR1A knock-out CF1 mouse at 30 mg/kg, po after 6 hrs; assay type: ADME, organism-based; design: dose 30 mg/kg, route oral; settings: read-out: BPR; how it was run: as §3

C[C@H](NC(=O)[C@@H](NC(=O)C(C)(C)N)[C@@H](C)c1ccc(-c2ccccc2)cc1)c1ccc(Cl)cc1
IC50 [1]: 2.3 nM | IC50 [2]: 198 nM

O=C(CCN1CCC(c2nc(-c3ccccn3)no2)CC1)NC(c1ccc(Cl)cc1)c1ccc(Cl)cc1
half-life [3]: 0.7 h | bioavailability [4]: 1.3% | AUC/dose (Mus musculus [5]): < 0.01 µM·kg·h/mg | IC50 [1]: 10 nM | IC50 [2]: 305 nM | clearance [6]: 105 mL/min/kg | Vd [7]: 5.6 L/kg

CC(C)[C@H](NC(=O)CCN1CCC(c2ccccc2)CC1)c1ccc(Cl)cc1
inhibition in vivo at 10 mg/kg (Mus musculus [8]): 65% | Activity (Mus musculus [9]): Active | Activity (Mus musculus [10]): Active | Activity (Mus musculus [11]): inactive | Activity (Mus musculus [12]): inactive | inhibition in vivo at 30 mg/kg (Mus musculus [13]): 85% | inhibition in vivo at 10 mg/kg (Mus musculus [14]): 87% | IC50 [1]: 5.2 nM | IC50 [2]: 12.6 nM | inhibition (Mus musculus [15]): inactive

C[C@@H](c1ccc(-c2ccccc2)cc1)[C@H](NC(=O)C(C)(C)N)C(=O)NC(c1ccc(Cl)cc1)C(F)F (mixture of isomers)
IC50 [1]: 6.6 nM | IC50 [2]: 458 nM

CC(NC(=O)CCN1CCC(c2ccccc2)CC1)c1ccccc1-c1ccccc1 (centres undefined)
IC50 [1]: 5.7 nM

O=C(CCN1CCC(c2nc(-c3ccccn3)no2)CC1)NC(c1ccc(Cl)cc1)C(F)F (racemic)
IC50 [2]: 156 nM

C[C@@H](c1ccc(-c2ccccc2)cc1)[C@H](N)C(=O)NC(c1ccncc1)c1ccc(Cl)cc1 (mixture of isomers)
IC50 [1]: 1.4 nM | IC50 [2]: 108 nM

O=C(CCN1CCC(c2ccccc2)CC1)NC(c1ccc(Cl)cc1)C(F)F (centres undefined)
IC50 [1]: 17 nM | IC50 [2]: 17 nM

C[C@@H](c1ccc(-c2ccccc2)cc1)[C@H](NC(=O)C(C)(C)N)C(=O)NC(c1ccncc1)c1ccc(Cl)cc1 (mixture of isomers)
half-life [3]: 3.6 h | IC50 [1]: 0.4 nM | IC50 [2]: 6 nM | clearance [6]: 85 mL/min/kg | Vd [7]: 21 L/kg

O=C(CCN1CCC(c2ccccc2)CC1)NC(c1ccc(Cl)cc1)C(F)(F)F (centres undefined)
IC50 [1]: 14 nM

C[C@@H](c1ccc(-c2ccccc2)cc1)[C@H](NC(=O)C(C)(C)N)C(=O)NC(c1ccc(Cl)cc1)C(F)(F)F (mixture of isomers)
half-life [3]: 4.4 h | bioavailability [4]: 40% | AUC/dose (Mus musculus [5]): 0.19 µM·kg·h/mg | clearance [6]: 78 mL/min/kg | Vd [7]: 24 L/kg

C[C@H](NC(=O)CCN1CCC(c2ccccc2)CC1)c1ccc(Cl)cc1
half-life [3]: 2.3 h | bioavailability [4]: < 1% | AUC/dose (Mus musculus [5]): < 0.01 µM·kg·h/mg | IC50 [1]: 54 nM | IC50 [2]: 240 nM | clearance [6]: 185 mL/min/kg | Vd [7]: 27 L/kg

Cn1cc(C(NC(=O)CCN2CCC(c3ccccc3)CC2)c2ccc(Cl)cc2)cn1 (racemic)
IC50 [1]: 25 nM

O=C(CCN1CCC(c2nc(-c3ccccn3)no2)CC1)N1CCC[C@H]1c1nc2cc(Cl)c(Cl)cc2[nH]1
IC50 [1]: 4 nM

O=C(CCN1CCC(c2nc(-c3ccccn3)no2)CC1)NC(c1ccncc1)c1ccc(F)cc1 (racemic)
IC50 [2]: 15 nM

O=C(CCN1CCC(c2ccccc2)CC1)N1CCC[C@H]1c1nc2cc(Cl)c(Cl)cc2[nH]1
IC50 [2]: > 10000 nM

C[C@H](NC(=O)CCN1CCC(c2nc(-c3ccccn3)no2)CC1)c1ccc(F)cc1
IC50 [2]: 348 nM

O=C(CCN1CCC(c2ccccc2)CC1)NC(c1ccncc1)c1ccc(Cl)cc1 (racemic)
IC50 [1]: 2.1 nM

C[C@@H](c1ccc(-c2ccccc2)cc1)[C@H](NC(=O)C(C)(C)N)C(=O)N1CCC[C@H]1c1nc2cc(Cl)c(Cl)cc2[nH]1
IC50 [2]: 26 nM | concentration at 2 h [16]: 306 nM | concentration at 6 h [17]: 91 nM | concentration at 2 h [18]: 4 nM | concentration at 6 h [19]: 3 nM | Kp at 2 h [20]: 0.01 | Kp at 6 h [21]: 0.04 | concentration at 2 h [22]: 186 nM | concentration at 6 h [23]: 51 nM | concentration at 2 h [24]: 166 nM | concentration at 6 h [25]: 185 nM | Kp at 2 h [26]: 0.9 | Kp at 6 h [27]: 3.6

O=C(CCN1CCC(c2ccccc2)CC1)NC(c1ccc(Cl)cc1)c1ccc(Cl)cc1
IC50 [1]: 4 nM | IC50 [2]: 58 nM

C[C@H](NC(=O)[C@@H](N)[C@@H](C)c1ccc(-c2ccccc2)cc1)c1ccc(Cl)cc1
IC50 [1]: 11 nM | IC50 [2]: 570 nM

C[C@H](NC(=O)CCN1CCC(c2ccccc2)CC1)c1ccc(Br)cc1
IC50 [1]: 20 nM
